Experimental data collected from several papers.
Lines come from different studies, so protocols differ. pIC50: −log10 of the molar value.
Observed: enzyme activity
Mode: inhibitor
HDAC1: Histone deacetylase 1 (HDAC1, Homo sapiens, UniProt Q13547)
PARP10: Protein mono-ADP-ribosyltransferase PARP10 (PARP10, Homo sapiens, UniProt Q53GL7)
Seed linoleate 13S-lipoxygenase-1: Seed linoleate 13S-lipoxygenase-1 (Glycine max, UniProt P08170)
HDAC8: Histone deacetylase 8 (HDAC8, Homo sapiens, UniProt Q9BY41)

COc1ccc(N(Cc2csc(-c3ccccc3Cl)n2)C(=O)CCCCCC(=O)NO)cc1  pIC50 (HDAC1): 8.68
O=C(NO)c1ccc(Cn2cnc3c(Nc4ccc(Cl)cc4)ncnc32)cc1  pIC50 (HDAC1; fluorescence): 6.78
Cc1ccc(Cn2nnc3c4ccc(C(F)(F)F)cc4c(=O)[nH]c32)cc1  pIC50 (PARP10): < 5.00
C=C(C)[C@@H]1CC[C@]2(C)CC[C@]3(C)[C@H](CC[C@@H]4[C@@]5(C)CC[C@H](O)C(C)(C)[C@@H]5CC[C@]43C)[C@@H]12  pIC50 (Seed linoleate 13S-lipoxygenase-1): 3.96
COc1ccc(N(Cc2csc(-c3ccccc3Br)n2)C(=O)CCCCCC(=O)NO)cc1  pIC50 (HDAC1): 8.89
O=C(CCCCc1ccc(CO)cc1)C(F)(F)C(F)(F)F  pIC50 (Cytosolic phospholipase A2 (PLA2G4A, Homo sapiens, UniProt P47712)): 3.92
COc1ccc(Nc2ncnc3c2ncn3Cc2ccc(C(=O)NO)cc2)cc1  pIC50 (HDAC1; fluorescence): 6.59
O=C(O[C@@H]1COC(=O)c2cc(O)c(O)c(O)c2-c2c(cc(O)c(O)c2O)C(=O)O[C@H]1[C@@H]1OC(=O)c2cc(O)c(O)c(O)c2-c2c(O)c(O)c(O)c3c2C(=O)O[C@H]1[C@@H]3O)c1cc(O)c(O)c(O)c1  pIC50 (Seed linoleate 13S-lipoxygenase-1): 4.44
O=c1[nH]c2c(nnn2-c2ccccc2)c2ccc(F)cc12  pIC50 (PARP10): < 5.00
COc1ccc(N(Cc2nc(-c3ccc(F)cc3)cs2)C(=O)CCCCCC(=O)NO)cc1  pIC50 (HDAC1): 9.05
O=c1[nH]c2c(nnn2Cc2c(F)c(F)c(F)c(F)c2F)c2ccc(F)cc12  pIC50 (PARP10): < 5.00
COc1ccc(N(Cc2csc(-c3ccc(Cl)cc3)n2)C(=O)CCCCCC(=O)NO)cc1  pIC50 (HDAC1): 9.00
Cc1ccc(Cn2cc(-c3ccccc3C(N)=O)nn2)cc1  pIC50 (PARP10): < 5.00
COc1ccc(N(Cc2nc(-c3ccccc3)cs2)C(=O)CCCCCC(=O)NO)cc1  pIC50 (HDAC1): 8.80
O=C(NO)c1ccc(Cn2cnc3c(Nc4cccc([N+](=O)[O-])c4)ncnc32)cc1  pIC50 (HDAC8): 6.93
COc1cccc(Cn2nnc3c4ccc(F)cc4c(=O)[nH]c32)c1  pIC50 (PARP10): 5.78
O=C(CCCCCC(=O)N(Cc1nc(-c2ccccc2)cs1)c1ccc(OCc2ccc(F)cc2)cc1)NO  pIC50 (HDAC1): 8.42
Cc1ccc(Cn2nnc3c4ccccc4c(=O)[nH]c32)cc1  pIC50 (PARP10): 6.69
O=C1CC[C@H](N2Cc3cc(N4CCN(CC5CCN(c6ccc([C@@H]7c8ccc(O)cc8CC[C@@H]7c7ccccc7)cc6)CC5)CC4)ccc3C2=O)C(=O)N1  pIC50 (ATP-dependent translocase ABCB1 (ABCB1, Homo sapiens, UniProt P08183)): 6.05
COc1ccc(N(Cc2csc(-c3ccc(Br)cc3)n2)C(=O)CCCCCC(=O)NO)cc1  pIC50 (HDAC1): 9.00
O=C(NO)c1ccc(Cn2cnc3c(Nc4ccc(F)c(Cl)c4)ncnc32)cc1  pIC50 (HDAC8): 6.81
Cc1ccc(S(=O)(=O)NNc2ccc([N+](=O)[O-])cc2[N+](=O)[O-])cc1  pIC50 (Polyunsaturated fatty acid 5-lipoxygenase (ALOX5, Homo sapiens, UniProt P09917)): 5.88
Nc1cnccc1Nc1ccc(Cl)c(Cl)c1  pIC50 (Uracil-DNA glycosylase (UNG, Homo sapiens, UniProt P13051)): < 4.00
COc1ccc(N(Cc2nc(-c3ccc(Cl)cc3)cs2)C(=O)CCCCCC(=O)NO)cc1  pIC50 (HDAC1): 8.77
Cc1ccccc1Cn1nnc2c3ccc(F)cc3c(=O)[nH]c21  pIC50 (PARP10): < 5.00
Nc1nc2c(ncn2[C@H]2CC[C@@H](COP(=O)(O)OP(=O)(O)OP(=O)(O)O)O2)c(=O)[nH]1  pIC50 (TERT (Tribolium castaneum, UniProt Q0QHL8); fluorescence): 6.26
